Measurements as given in ChEMBL document CHEMBL2203205 (Eur J Med Chem, 2012).

Experiments:
[1] = Clearance in Sprague-Dawley rat at 3 mg/kg, iv; type: ADME, organism-based; parameters: dose 3 mg/kg, route intravenous; settings: in vivo
Summary of the method: (§1)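 Male Sprague-Dawley rats dosed intravenously (3 mg/kg) and orally (10 mg/kg). PK parameters came from non-compartmental analysis of plasma concentration vs time curves.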

[2] = target: T1, Voltage-gated inwardly rectifying potassium channel KCNH2 (Homo sapiens, UniProt Q12809); assay: Inhibition of human recombinant ERG expressed in HEK293 cells up to 100 uM after 5 to 10 mins by conventional whole-cell patch clamp assay; type: cell-based
Summary of the method: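 Conventional whole-cell patch clamp on HEK-293 cells stably expressing hERG, cultured 1–7 days in DMEM/GlutaMax-1 + 10% FBS on collagen-coated dishes. Holding potential was −80 mV. Compound was superfused 5–10 min per concentration at rt (22–24 °C). Tail current amplitude was measured before and after superfusion. IC50 came from a logistic fit of the concentration-response.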

[3] = target: Muscarinic acetylcholine receptor M3 (Homo sapiens, UniProt P20309); assay: Inhibition of muscarinic M3 receptor
Summary of the method: (§2)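 Radioligand competition binding, run first as a single-concentration broad screen at […], then as concentration-response for follow-up targets, with the reference compound tested in parallel. Specific binding is total minus binding in excess unlabelled ligand, expressed as % of control specific binding. IC50 and Hill coefficient come from non-linear Hill-equation regression of competition curves built from mean replicate values.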

[4] = target: 5-hydroxytryptamine receptor 1B (Homo sapiens, UniProt P28222); assay: Inhibition of 5HT1B receptor; summary of the method: as §2
[5] = Cmax in Sprague-Dawley rat at 10 mg/kg, po; type: ADME, organism-based; parameters: dose 10 mg/kg, route oral; settings: in vivo; summary of the method: as §1
[6] = target: T2, Muscarinic acetylcholine receptor M1 (Homo sapiens, UniProt P11229); assay: Inhibition of muscarinic M1 receptor; summary of the method: as §2
T2 sequence (P11229 whole entry): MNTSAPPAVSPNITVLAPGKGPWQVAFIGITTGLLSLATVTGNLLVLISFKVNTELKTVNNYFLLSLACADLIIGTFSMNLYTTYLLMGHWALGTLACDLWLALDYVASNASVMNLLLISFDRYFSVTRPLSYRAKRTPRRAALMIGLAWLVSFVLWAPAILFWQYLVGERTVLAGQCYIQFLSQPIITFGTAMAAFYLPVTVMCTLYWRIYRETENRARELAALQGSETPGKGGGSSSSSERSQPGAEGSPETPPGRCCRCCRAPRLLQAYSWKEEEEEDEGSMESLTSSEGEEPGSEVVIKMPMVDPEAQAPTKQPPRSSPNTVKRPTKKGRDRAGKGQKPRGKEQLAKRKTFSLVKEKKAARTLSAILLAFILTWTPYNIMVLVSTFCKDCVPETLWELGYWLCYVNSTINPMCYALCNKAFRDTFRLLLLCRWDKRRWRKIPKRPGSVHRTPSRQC

[7] = target: T3, Alpha-2A adrenergic receptor (Homo sapiens, UniProt P08913); assay: Inhibition of alpha2A adrenergic receptor; summary of the method: as §2
T3 sequence (P08913 whole entry): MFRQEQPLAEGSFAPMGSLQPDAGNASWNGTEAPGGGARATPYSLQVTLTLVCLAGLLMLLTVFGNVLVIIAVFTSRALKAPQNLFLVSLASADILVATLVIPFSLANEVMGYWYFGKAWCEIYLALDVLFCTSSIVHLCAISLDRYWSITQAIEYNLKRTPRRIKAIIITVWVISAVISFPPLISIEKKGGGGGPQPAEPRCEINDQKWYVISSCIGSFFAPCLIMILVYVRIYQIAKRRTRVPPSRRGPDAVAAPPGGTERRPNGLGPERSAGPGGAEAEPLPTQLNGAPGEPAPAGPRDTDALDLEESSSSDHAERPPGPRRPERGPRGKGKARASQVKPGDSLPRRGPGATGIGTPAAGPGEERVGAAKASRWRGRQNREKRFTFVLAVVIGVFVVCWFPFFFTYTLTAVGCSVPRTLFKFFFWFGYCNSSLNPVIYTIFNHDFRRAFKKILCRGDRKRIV

[8] = target: T4, Alpha-1B adrenergic receptor (Homo sapiens, UniProt P35368); assay: Inhibition of alpha1B adrenergic receptor; summary of the method: as §2
T4 sequence (P35368 whole entry): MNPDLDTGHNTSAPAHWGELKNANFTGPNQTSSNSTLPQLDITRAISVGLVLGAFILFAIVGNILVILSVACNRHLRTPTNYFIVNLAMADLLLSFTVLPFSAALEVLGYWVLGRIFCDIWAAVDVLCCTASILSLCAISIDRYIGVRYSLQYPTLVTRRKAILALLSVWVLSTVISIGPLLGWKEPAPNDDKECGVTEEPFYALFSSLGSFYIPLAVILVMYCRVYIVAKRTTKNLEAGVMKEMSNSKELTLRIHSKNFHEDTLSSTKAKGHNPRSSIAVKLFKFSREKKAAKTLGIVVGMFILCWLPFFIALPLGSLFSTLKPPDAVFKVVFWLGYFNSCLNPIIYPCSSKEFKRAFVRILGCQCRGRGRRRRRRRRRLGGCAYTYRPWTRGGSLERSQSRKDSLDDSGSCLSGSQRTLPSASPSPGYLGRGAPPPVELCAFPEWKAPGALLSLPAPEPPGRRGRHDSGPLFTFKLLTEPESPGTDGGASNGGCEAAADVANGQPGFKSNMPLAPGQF

Rattus norvegicus = assay: Analgesic activity in rat L5 and L6 spinal nerve ligation model assessed as reversal of thermal hyperalgesia at 30 mg/kg, ip after 60 mins; type: functional; settings: route intraperitoneal
[9] = Volume of distribution at steady state in Sprague-Dawley rat at 3 mg/kg, iv; type: ADME, organism-based; parameters: dose 3 mg/kg, route intravenous; settings: in vivo, read-out: Vdss; summary of the method: as §1
[10] = Oral bioavailability in Sprague-Dawley rat at 10 mg/kg; type: ADME, organism-based; settings: in vivo; summary of the method: as §1
[11] = target: T1, Voltage-gated inwardly rectifying potassium channel KCNH2; assay: Displacement of [3H]astemizole from human recombinant ERG expressed in HEK293 cells; type: cell-based
Summary of the method: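 Binding was run in human recombinant HEK-293 cells with [3H]astemizole at 2 nM, incubated 75 min at 22 °C, with astemizole as reference. Nonspecific binding was taken with excess unlabelled ligand. Results were given as percent inhibition of control specific binding.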

[12] = target: T5, Muscarinic acetylcholine receptor M2 (Homo sapiens, UniProt P08172); assay: Inhibition of muscarinic M2 receptor; summary of the method: as §2
T5 sequence (P08172 whole entry): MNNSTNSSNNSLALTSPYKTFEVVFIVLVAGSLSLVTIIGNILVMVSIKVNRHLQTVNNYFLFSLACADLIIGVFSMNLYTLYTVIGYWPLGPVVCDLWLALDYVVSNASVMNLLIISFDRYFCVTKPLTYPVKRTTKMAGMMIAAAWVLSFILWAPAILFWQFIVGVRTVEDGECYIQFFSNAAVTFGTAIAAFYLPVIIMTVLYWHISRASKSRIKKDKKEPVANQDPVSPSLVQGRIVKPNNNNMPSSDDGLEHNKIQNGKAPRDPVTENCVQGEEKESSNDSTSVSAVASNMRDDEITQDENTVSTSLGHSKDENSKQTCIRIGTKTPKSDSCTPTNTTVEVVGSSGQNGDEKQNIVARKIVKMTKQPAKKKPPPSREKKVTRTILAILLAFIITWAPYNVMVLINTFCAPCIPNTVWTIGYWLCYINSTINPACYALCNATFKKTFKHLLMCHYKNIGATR

T1 sequence (Q12809 whole entry, the tested form may be a part): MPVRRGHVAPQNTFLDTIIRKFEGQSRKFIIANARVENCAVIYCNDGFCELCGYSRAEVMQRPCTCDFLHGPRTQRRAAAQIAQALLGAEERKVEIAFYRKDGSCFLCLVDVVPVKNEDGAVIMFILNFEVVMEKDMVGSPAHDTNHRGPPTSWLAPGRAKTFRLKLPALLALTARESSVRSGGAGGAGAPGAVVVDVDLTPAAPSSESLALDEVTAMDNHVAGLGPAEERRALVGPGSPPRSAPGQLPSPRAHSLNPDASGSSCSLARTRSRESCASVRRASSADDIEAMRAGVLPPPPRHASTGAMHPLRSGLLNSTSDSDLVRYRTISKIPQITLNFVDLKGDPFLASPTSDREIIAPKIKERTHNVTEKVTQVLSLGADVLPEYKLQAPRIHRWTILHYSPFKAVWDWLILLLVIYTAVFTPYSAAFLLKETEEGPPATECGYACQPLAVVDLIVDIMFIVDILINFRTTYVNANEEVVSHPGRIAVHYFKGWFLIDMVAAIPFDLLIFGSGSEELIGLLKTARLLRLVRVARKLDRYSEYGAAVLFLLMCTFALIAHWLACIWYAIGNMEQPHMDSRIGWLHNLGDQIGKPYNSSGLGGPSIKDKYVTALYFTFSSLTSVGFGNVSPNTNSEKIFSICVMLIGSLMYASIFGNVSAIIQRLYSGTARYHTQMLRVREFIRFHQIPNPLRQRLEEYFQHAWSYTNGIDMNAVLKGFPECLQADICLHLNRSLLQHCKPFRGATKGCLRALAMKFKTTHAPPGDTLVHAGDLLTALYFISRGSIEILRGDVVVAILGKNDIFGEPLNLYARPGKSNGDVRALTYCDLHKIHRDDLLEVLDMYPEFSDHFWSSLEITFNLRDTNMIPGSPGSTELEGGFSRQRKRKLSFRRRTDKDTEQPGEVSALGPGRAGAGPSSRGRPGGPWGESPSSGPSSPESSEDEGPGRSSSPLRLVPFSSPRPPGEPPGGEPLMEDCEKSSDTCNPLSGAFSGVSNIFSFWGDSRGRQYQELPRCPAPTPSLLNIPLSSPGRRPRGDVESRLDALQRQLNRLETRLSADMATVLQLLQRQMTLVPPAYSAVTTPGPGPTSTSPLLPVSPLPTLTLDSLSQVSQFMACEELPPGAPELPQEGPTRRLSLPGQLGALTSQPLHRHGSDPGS
Chain of 5-hydroxytryptamine receptor 1B (P28222 whole entry): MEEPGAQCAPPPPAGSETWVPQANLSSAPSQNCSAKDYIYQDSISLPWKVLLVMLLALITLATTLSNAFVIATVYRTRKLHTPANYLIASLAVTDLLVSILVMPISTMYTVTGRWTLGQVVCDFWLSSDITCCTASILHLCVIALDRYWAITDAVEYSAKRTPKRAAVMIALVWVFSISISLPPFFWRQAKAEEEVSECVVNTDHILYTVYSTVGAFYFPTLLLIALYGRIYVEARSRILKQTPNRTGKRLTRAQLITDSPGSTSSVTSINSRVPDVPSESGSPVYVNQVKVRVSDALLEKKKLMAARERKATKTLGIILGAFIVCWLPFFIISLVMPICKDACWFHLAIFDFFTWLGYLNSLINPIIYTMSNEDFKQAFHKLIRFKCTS
Chain of Muscarinic acetylcholine receptor M3 (P20309 whole entry): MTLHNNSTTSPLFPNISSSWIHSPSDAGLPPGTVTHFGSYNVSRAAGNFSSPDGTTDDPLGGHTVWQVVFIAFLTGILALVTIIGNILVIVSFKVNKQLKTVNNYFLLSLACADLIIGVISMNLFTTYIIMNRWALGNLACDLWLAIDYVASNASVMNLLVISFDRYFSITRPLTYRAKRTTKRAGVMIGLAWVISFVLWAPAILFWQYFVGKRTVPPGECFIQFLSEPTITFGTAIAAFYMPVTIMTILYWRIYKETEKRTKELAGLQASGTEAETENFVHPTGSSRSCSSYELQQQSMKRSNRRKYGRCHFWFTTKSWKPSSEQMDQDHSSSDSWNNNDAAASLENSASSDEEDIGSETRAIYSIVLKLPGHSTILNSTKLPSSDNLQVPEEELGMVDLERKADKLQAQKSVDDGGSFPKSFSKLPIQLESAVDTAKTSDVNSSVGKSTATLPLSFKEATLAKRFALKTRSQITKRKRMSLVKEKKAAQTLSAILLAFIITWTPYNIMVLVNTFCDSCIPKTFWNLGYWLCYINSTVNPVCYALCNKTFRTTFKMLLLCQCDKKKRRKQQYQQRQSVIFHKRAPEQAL

clearance [1]: 420 mL/min/kg
IC50 [3]: 4.5 µM
IC50 [4]: 2.2 µM
Cmax [5]: 101 ng/mL
IC50 [6]: 8.6 µM
IC50 [7]: 24 µM
IC50 [8]: 1.8 µM
Vd [9]: 330 L/kg
bioavailability [10]: 91%
IC50 [12]: 3.6 µM
Compound: N=C(Nc1ccc2c(c1)CCN2C1CCNCC1)c1cccs1
inhibition (INH) [2]: Not Active
Activity (Rattus norvegicus): 71%
IC50 [11]: 160 µM
